Reference: ChEMBL document CHEMBL4130516, “Immunomodulatory Polyketides from a Phoma-like Fungus Isolated from a Soft Coral” (J Nat Prod, 2017)
Calls of active or inactive are those of the source. No cut-off for these calls is given here.

What was measured:
[1] = system: A549; assay: Cytotoxicity in human A549 cells assessed as reduction in cell viability at 30 uM incubated for CellTiter-Blue cell viability assay; assay type: functional, cell-based
Procedure, shortened: (§1)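 Cells were treated with compounds at 30 μM for 48 h at 37 °C in 5% CO2. Media were DMEM + 10% FBS for A549, HCT116 and MCF-7, and MEM for DAOY. Adriamycin was the positive control. Relative viability was read by CellTiter-Blue at 530/590 nm.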

[2] = system: Splenocyte; assay: Immunomodulatory activity in Con A-stimulated C57BL/6 mouse splenocytes assessed as increase in CD3+T cell proliferation at 3 uM by PE-CD3 staining based flow cytometry; assay type: functional
Procedure, shortened: (§2)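 C57BL/6 mouse splenocytes, Con A-stimulated (Con A 5 μg/mL as control), were incubated with compounds at 3 μM for 24 h. Cells were stained with PE-CD3, FITC-CD4 and PerCP/Cy5.5-CD8. Flow cytometry gave the percentage of CD3+, CD4+ and CD8+ T cells and the CD4+/CD8+ ratio. Values are means ± SD, n = 3.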

[3] = system: Daoy; assay: Cytotoxicity in human DaOY cells assessed as reduction in cell viability at 30 uM incubated for CellTiter-Blue cell viability assay; assay type: functional, cell-based; procedure, shortened: as §1
[4] = system: Splenocyte; assay: Immunomodulatory activity in C57BL/6 mouse splenocytes assessed as increase in CD3+T cell proliferation at 3 uM by PE-CD3 staining based flow cytometry; assay type: functional
[5] = system: HCT-116; assay: Cytotoxicity in human HCT116 cells assessed as reduction in cell viability at 30 uM incubated for CellTiter-Blue cell viability assay; assay type: functional, cell-based; procedure, shortened: as §1
[6] = system: Splenocyte; assay: Induction of apoptosis in Con A-stimulated C57BL/6 mouse splenocytes at 3 uM by flow cytometry; assay type: cell-based
Procedure, shortened: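 C57BL/6 mouse splenocytes (2 × 10^6 cells/mL) were incubated with compounds at 3 μM for 24 h, with Con A (5 μg/mL) as positive control. Cells were washed with PBS and immediately analysed for apoptosis by flow cytometry.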

[7] = system: MCF7; assay: Cytotoxicity in human MCF7 cells assessed as reduction in cell viability at 30 uM incubated for CellTiter-Blue cell viability assay; assay type: functional, cell-based; procedure, shortened: as §1
[8] = system: Splenocyte; assay: Immunomodulatory activity in Con A-stimulated C57BL/6 mouse splenocytes assessed as increase in ratio of CD4+/[…] cells at 3 uM by PE-CD3 staining based flow cytometry; assay type: functional, cell-based; procedure, shortened: as §2

Structure (SMILES) | Activity [1] | Activity [2] | Activity [3] | Activity [4] | Activity [5] | Activity [6] | Activity [7] | Activity [8]
C[C@H]1CC[C@H]2[C@@H](C=C[C@@](C)(O)[C@]2(C)C(=O)O)C1 | inactive | Active | inactive | Active | inactive | Non-Toxic | inactive | –
CC(=O)[C@@]1(C)C(C)=C[C@H](O)[C@H]2C[C@](C)(O)CC[C@@H]21 | inactive | – | inactive | – | inactive | Non-Toxic | inactive | Active
C[C@H]1CC[C@H]2C(=C[C@@H](O)[C@@](C)(O)[C@]2(C)C(=O)CCO)C1 | inactive | inactive | inactive | inactive | inactive | Non-Toxic | inactive | –
C[C@H]1CC[C@H]2[C@@H](C=C[C@@](C)(O)[C@]2(C)C(=O)CCO)C1 | inactive | Active | inactive | Active | inactive | Non-Toxic | inactive | –
CC(=O)[C@]1(C)[C@H]2CC[C@@](C)(O)C[C@@H]2C=C[C@@]1(C)O | inactive | inactive | inactive | inactive | inactive | Non-Toxic | inactive | –
C[C@@]1(O)CC[C@H]2[C@@H](C=C[C@@]3(C)OC(=O)C[C@H](O)[C@]23C)C1 | inactive | inactive | inactive | inactive | inactive | Non-Toxic | inactive | Active
C[C@@]1(O)CC[C@H]2[C@H](C1)[C@@H]1O[C@@H]1[C@@]1(C)OC(=O)CC[C@]21C | inactive | – | inactive | – | inactive | Non-Toxic | inactive | –
CC(=O)OCCC(=O)[C@]1(C)[C@H]2CC[C@H](C)C[C@@H]2C=C[C@@]1(C)O | inactive | inactive | inactive | inactive | inactive | Non-Toxic | inactive | Active
CC(=O)OCCC(=O)[C@]1(C)[C@H]2CC[C@H](C)C[C@@H]2[C@H](Cl)[C@@H](O)[C@@]1(C)O | inactive | – | inactive | – | inactive | Non-Toxic | inactive | –
C[C@@]1(O)CC[C@H]2[C@](O)(C1)[C@@H]1O[C@@H]1[C@@]1(C)OC(=O)CC[C@]21C | inactive | Active | inactive | Active | inactive | Non-Toxic | inactive | –
CC(=O)OCCC(=O)[C@]1(C)[C@H]2CC[C@@](C)(O)C[C@@H]2C=C[C@@]1(C)O | inactive | – | inactive | – | inactive | Non-Toxic | inactive | –
C[C@H]1CC[C@H]2[C@H](C1)[C@H](Cl)[C@@H](O)[C@@](C)(O)[C@]2(C)C(=O)CCO | inactive | inactive | inactive | inactive | inactive | Non-Toxic | inactive | Active
CC(=O)[C@]1(C)[C@H]2CC[C@H](C)C[C@@H]2[C@H](Cl)[C@@H](O)[C@@]1(C)O | inactive | – | inactive | – | inactive | Non-Toxic | inactive | –
C[C@@]1(O)CC[C@H]2[C@@H](C=C[C@]3(C)OCC[C@H](O)[C@]23C)C1 | inactive | inactive | inactive | inactive | inactive | Non-Toxic | inactive | –
C[C@H]1CC[C@H]2[C@H](C1)[C@@H](O)[C@@H]1O/C(=C\C=O)[C@@]2(C)[C@]1(C)O | inactive | – | inactive | – | inactive | Non-Toxic | inactive | –
C[C@@]1(O)CC[C@H]2[C@@H](C=C[C@@]3(C)OC(=O)CC[C@]23C)C1 | inactive | inactive | inactive | inactive | inactive | Non-Toxic | inactive | –
